Values joined by “and” are separate entries in the source; they are usually repeats but may differ in a detail not shown here. Equal entries are not always repeated.

The test system of one data set is Plasmodium falciparum. Nature of the data set: In vitro antimalarial activity against Plasmodium falciparum FCB1. In kind it is functional, organism-based. In outline: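 P. falciparum FCB1 (chloroquine-resistant) cultured continuously in human erythrocytes. Ring-synchronized cultures at 1% parasitemia and 1% final hematocrit were exposed to serial dilutions, with methanol or DMSO ≤0.1%. Cultures received [3H]-hypoxanthine and were incubated 48 h at 37 °C. Incorporated radioactivity was compared with drug-free controls, and IC50 was taken by nonlinear regression of log(dose)-response. Mean of three experiments.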

Data set [1] relates to Mus musculus. In words: (§1) Percentage uM/kg). Format: functional. On the set-up: concentration or dose not given beside the values. In outline:
(§2)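 Female ICR (CD-1) mice (18–20 g) infected with P. berghei NK 173, following Peters' 4-day test. Dosing was intraperitoneal for 4 days, with four to five mice per group. Parasitemia was counted and inhibition calculated against infected untreated controls. Survey dose 35.5 μmol/kg. ED50/ED90 came from doses of 0.5–10 mg/kg, with parasitemia read on day 4.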

Data set [2] deals with Mus musculus. Described as §1. Format: functional. In outline:
as §2

Data set [3] concerns Mus musculus. The data set is described as §1. In kind it is functional. The gist of the method: as §2
The source holds these as a separate data set.

For data set [4], the system named is Mus musculus. The data set is described as §1. Format: functional. The gist of the method: as §2
This is another data set of the same source.

Data set [5] is described as follows: Plasmatic Half-life after intravenous administration to rat. In kind it is ADME, organism-based. Conditions: plasma.
Data set [6] deals with Mus musculus. The data set is described as §1. In kind it is functional. In outline:
as §2
This is another data set of the same source.

The nature of data set [7]: Half-life at pH 1. Format: ADME. Conditions: buffer.
In data set [8] the test system is Mus musculus. Nature of the data set: In vivo antimalarial activity against Plasmodium berghei NK 173 infected mice (Mus musculus) administered i.p. at the end of 4 day. In kind it is functional. In outline: as §2
In data set [9] the test system is Mus musculus. The data set is described as §1. Format: functional. In outline: as §2
The source holds these as a separate data set.

Data set [10] deals with Mus musculus. Nature of the data set: (§3) In vivo antimalarial activity against Plasmodium berghei NK173 infected mice (Mus musculus) administered intraperitoneal. at the end of 4 day. Conditions: ip, 96 h. Format: functional. In outline:
as §2

The test system of data set [11] is Mus musculus. The data set is described as §3. Format: functional. In outline:
(§4)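 Female ICR (CD-1) mice (18–20 g), 4–5 per group, infected with P. berghei NK 173 and dosed intraperitoneally for 4 days at 0.5 to 10 mg/kg (Peters protocol). Parasitemia was counted at day 4, and inhibition was calculated against infected untreated controls. ED50 and ED90 were derived from these counts.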

In data set [12] the test system is Mus musculus. In words: In vivo antimalarial activity against Plasmodium berghei NK173 infected mice (Mus musculus) administered intraperitoneally. at the end of 4 day. Format: functional. Conditions: ip, 96 h. The gist of the method: as §4
Where [13] appears, read: Mus musculus, ip, 96 h, read-out: ED90.

As usually defined, the IC50 is the midpoint of a concentration-inhibition curve. With `C[C@@H]1CC[C@H]2[C@@H](C)[C@](OCC(=O)O)(C(F)(F)F)OC3O[C@]4(C)CC[C@@H]1[C@]32OO4` (some centres undefined), inhibition in the data set with Plasmodium falciparum was half-maximal at 30.4 nM (IC50). In addition, in the data set on Mus musculus [1], the Parasitemia turned out to be 47.5%.
Consider `C[C@@H]1CCC2[C@@H](C)[C@](OO)(C(F)(F)F)OC3O[C@]4(C)CCC1[C@]32OO4` (some centres undefined), for which the Parasitemia is recorded as 36.8% with Mus musculus [2], 41.7% with Mus musculus [3], 28.3% in the data set with Mus musculus [4] and 5.5% in the data set on Mus musculus [1]. For the same molecule, in the data set with Plasmodium falciparum, inhibition was half-maximal at 13.2 nM (IC50).
Usually half-life stands for the time needed for the level to fall by half in the phase considered. `C[C@@H]1CC[C@H]2[C@@H](C)[C@](O)(C(F)(F)F)O[C@@H]3O[C@]4(C)CC[C@@H]1[C@]32OO4`: the Parasitemia amounted to 10.7% in the data set with Mus musculus [4], 22.1% in the data set on Mus musculus [6] and 4% with Mus musculus [1]. This molecule also gave a half-life in [5] of 1.43 h. Further, in the data set on Plasmodium falciparum, half-maximal inhibition (IC50) required 9.4 nM.
As for `C[C@@H]1CCC2[C@@H](C)[C@](OCC(F)(F)F)(C(F)(F)F)OC3O[C@]4(C)CCC1[C@]32OO4` (some centres undefined), the half-life in data set [7] was 215 h. Also, the Parasitemia in the data set on Mus musculus [4] and in the data set with Mus musculus [1] was 0% throughout. In the data set on Plasmodium falciparum, it took 8.3 nM to reach half-maximal inhibition (IC50).
By ED50 is commonly meant the dose that gives a 50% effect, or the effect in half of the subjects. For `CO[C@@]1(C(F)(F)F)OC2O[C@]3(C)CCC4[C@H](C)CCC([C@H]1C)[C@@]24OO3` (some centres undefined), the ED90 in the data set on Mus musculus [8] was found to be 17.5 µM/kg; in the data set with Mus musculus [8] (setting [13]), 6.4 mg/kg. For the same molecule, the Parasitemia with Mus musculus [9], with Mus musculus [4], with Mus musculus [6] and in the data set on Mus musculus [1] was 0% each time. The same molecule gave a half-life in [7] of 660 h. Moreover, the median effective dose (ED50) with Mus musculus [10] is 1.25 mg/kg and 3.4 µmol/kg. In the data set on Plasmodium falciparum, this molecule came in with a half-inhibitory concentration (IC50) of 0.8 nM.
For `C[C@@H]1CC[C@H]2[C@@H](C)[C@](OCC=O)(C(F)(F)F)OC3O[C@]4(C)CC[C@@H]1[C@]32OO4` (some centres undefined), the Parasitemia in the data set on Mus musculus [2] was 46.8%; with Mus musculus [3] it was 26.8%; in the data set with Mus musculus [9], 29.6%; in the data set with Mus musculus [4] it was 7.8%; in the data set on Mus musculus [1] it was 0.2%. In the data set with Plasmodium falciparum, the IC50 worked out at 21.4 nM.
Regarding `CCO[C@@]1(C(F)(F)F)OC2O[C@]3(C)CCC4[C@H](C)CCC([C@H]1C)[C@@]24OO3` (some centres undefined), the Parasitemia with Mus musculus [9] is 3.8%; with Mus musculus [4] it was 0%; in the data set with Mus musculus [6] it was 0%; in the data set on Mus musculus [1] it was 0%. Moreover, the half-life in data set [7] is 500 h. In the data set on Plasmodium falciparum, this molecule displayed an IC50 of 3.3 nM.
As to `C[C@@H]1CCC2[C@@H](C)[C@@H](O)OC3O[C@]4(C)CCC1[C@]32OO4` (some centres undefined), the half-life in data set [5] is 0.438 h.
Turning to `COC1O[C@@H]2O[C@]3(C)CCC4[C@H](C)CCC([C@H]1C)[C@]42OO3` (some centres undefined), the Parasitemia was 48.1% in the data set with Mus musculus [2], 39.2% in the data set with Mus musculus [3], 5.5% in the data set on Mus musculus [4] and 2.2% with Mus musculus [1]. Moreover, the ED90 was found to be 28.5 µM/kg in the data set on Mus musculus [11] and 8.5 mg/kg in the data set with Mus musculus [11] (setting [13]). For the same molecule, the ED50 with Mus musculus [12] is 2.5 mg/kg and 8.4 µmol/kg. Also, the IC50 in the data set with Plasmodium falciparum came out at 3.5 nM.
Take `C[C@@H]1CC[C@H]2[C@@H](C)[C@](OCC(O)CO)(C(F)(F)F)OC3O[C@]4(C)CC[C@@H]1[C@]32OO4` (some centres undefined): the Parasitemia with Mus musculus [3] is 28.8%; with Mus musculus [4], 12.1%; in the data set with Mus musculus [6], 46.3%; in the data set with Mus musculus [1] it was 2.1%. The IC50 with Plasmodium falciparum turned out to be 0.9 nM.
For `C[C@@H]1CC[C@H]2[C@@H](C)[C@](OCc3ccc(C(=O)[O-])cc3)(C(F)(F)F)OC3O[C@]4(C)CC[C@@H]1[C@]32OO4.[Na+]` (some centres undefined), the Parasitemia came to 25.6% with Mus musculus [2], 34.9% in the data set on Mus musculus [3], 26.8% in the data set with Mus musculus [4] and 25.9% with Mus musculus [1]. Besides, the half-life in data set [7] is 680 h. In the data set with Plasmodium falciparum, this molecule displayed a 50% inhibitory concentration (IC50) of 10.6 nM.
`COc1ccc(N[C@@]2(C(F)(F)F)OC3O[C@]4(C)CCC5[C@H](C)CCC([C@H]2C)[C@@]35OO4)cc1` (some centres undefined): the Parasitemia in the data set with Mus musculus [2] worked out at 8.1%; in the data set on Mus musculus [3], 0.1%; in the data set on Mus musculus [9], 0%; with Mus musculus [4], 0%; in the data set on Mus musculus [1], 0%. Moreover, the half-life in [7] was 30 h. Moreover, the half-inhibitory concentration (IC50) in the data set on Plasmodium falciparum was 12.3 nM.

(Values after ChEMBL document CHEMBL1148452, “Fluoroartemisinin: trifluoromethyl analogues of artemether and artesunate” (J Med Chem, 2004).)
